# In ChEMBL document CHEMBL4765336, “Discovery of coumarin derivatives as potent and selective cyclin-dependent kinase 9 (CDK9) inhibitors with high antitumour activity” (Eur J Med Chem, 2020):
# Experiments:
# [1] = Metabolic stability in dog liver microsomes assessed as half life at 1 uM incubated up to 60 mins in presence of NADPH by LC-MS/MS analysis; format: ADME, Canis lupus familiaris, Microsome
# Outline: (§1)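 Liver microsomes (0.5 mg/mL) incubated at 37 °C with compound at 1.0 μM final, 3 mM MgCl2 and 1 mM NADPH in 100 mM PBS pH 7.4. Samples taken at 0, 5, 15, 30, 60 min; remaining parent measured by LC-MS/MS. k = −slope, T1/2 = 0.693/k, CLint = k/microsomal protein concentration. Midazolam served as control.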
# [2] = Metabolic stability in rat liver microsomes assessed as intrinsic clearance at 1 uM incubated up to 60 mins in presence of NADPH by LC-MS/MS analysis; format: ADME, Microsome; details: read-out: CLH; outline: as §1
# [3] = Metabolic stability in dog liver microsomes assessed as intrinsic clearance at 1 uM incubated up to 60 mins in presence of NADPH by LC-MS/MS analysis; format: ADME, Canis lupus familiaris, Microsome; details: read-out: CLH; outline: as §1
# [4] = Metabolic stability in human liver microsomes assessed as intrinsic clearance at 1 uM incubated up to 60 mins in presence of NADPH by LC-MS/MS analysis; format: ADME, Microsome; details: read-out: CLH; outline: as §1
# HepG2 = assay: Antiproliferative activity against human HepG2 cells assessed as inhibition of cell growth incubated for 72 hrs by Celltiter-Glo luminescent assay; format: functional, cell-based; details: HepG2, 72 h
# Outline: (§2)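 Cells seeded in growth medium and held overnight at 37 °C; medium-only wells served as background. DMSO stocks were diluted in medium to 3× final and added; cells incubated 72 h at 37 °C, 5% CO2. Viability read by CellTiter-Glo luminescence after 60 min at room temperature. IC50 from curve fit, mean of duplicate.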
# CDK9/cyclin T1 = CDK9/cyclin T1 (Homo sapiens, UniProt P50750); assay: Inhibition of CDK9/Cyclin T1 (unknown origin) preincubated for 20 mins followed by ATP addition and measured after 120 mins in presence of [33P-gamma] ATP by hotspot kinase assay; format: protein-complex assay
# Sequence of CDK9/cyclin T1 (O60563 whole entry): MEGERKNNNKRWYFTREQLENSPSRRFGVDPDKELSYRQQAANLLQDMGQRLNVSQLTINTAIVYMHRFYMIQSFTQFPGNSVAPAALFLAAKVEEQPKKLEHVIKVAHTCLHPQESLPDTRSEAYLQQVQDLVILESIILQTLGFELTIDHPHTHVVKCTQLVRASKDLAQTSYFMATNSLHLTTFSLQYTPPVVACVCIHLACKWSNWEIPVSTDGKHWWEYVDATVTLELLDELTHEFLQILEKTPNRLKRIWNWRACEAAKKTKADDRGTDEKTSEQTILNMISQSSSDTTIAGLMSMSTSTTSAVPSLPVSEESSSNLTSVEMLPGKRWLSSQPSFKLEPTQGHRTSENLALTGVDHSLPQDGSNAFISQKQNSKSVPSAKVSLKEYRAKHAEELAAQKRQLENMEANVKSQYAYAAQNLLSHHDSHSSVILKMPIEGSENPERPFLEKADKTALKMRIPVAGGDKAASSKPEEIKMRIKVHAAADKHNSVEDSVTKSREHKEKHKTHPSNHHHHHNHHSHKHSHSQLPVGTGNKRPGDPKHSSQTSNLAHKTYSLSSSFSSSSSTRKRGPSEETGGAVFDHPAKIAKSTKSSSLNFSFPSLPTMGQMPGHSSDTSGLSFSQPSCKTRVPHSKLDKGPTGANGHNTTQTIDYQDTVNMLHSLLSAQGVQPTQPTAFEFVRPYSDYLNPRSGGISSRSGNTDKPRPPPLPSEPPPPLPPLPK
# Sequence of CDK9/cyclin T1 (P50750 whole entry): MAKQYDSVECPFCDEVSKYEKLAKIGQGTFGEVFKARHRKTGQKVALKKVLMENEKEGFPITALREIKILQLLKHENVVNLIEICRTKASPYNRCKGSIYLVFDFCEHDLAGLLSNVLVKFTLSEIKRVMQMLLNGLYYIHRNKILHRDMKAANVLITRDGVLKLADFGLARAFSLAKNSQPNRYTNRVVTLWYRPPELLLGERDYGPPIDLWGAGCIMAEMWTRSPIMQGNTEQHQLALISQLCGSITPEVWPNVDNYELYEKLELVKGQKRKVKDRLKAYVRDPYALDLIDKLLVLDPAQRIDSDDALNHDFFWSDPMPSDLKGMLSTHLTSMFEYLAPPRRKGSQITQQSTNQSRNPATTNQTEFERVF
# NCI-N87 = assay: Antiproliferative activity against human NCI-N87 cells assessed as inhibition of cell growth incubated for 72 hrs by Celltiter-Glo luminescent assay; format: functional, cell-based; details: NCI-N87, 72 h; outline: as §2
# NCI-H460 = assay: Antiproliferative activity against human NCI-H460 cells assessed as inhibition of cell growth incubated for 72 hrs by Celltiter-Glo luminescent assay; format: functional, cell-based; details: NCI-H460, 72 h; outline: as §2
# BXPC-3 = assay: Antiproliferative activity against human BxPC3 cells assessed as inhibition of cell growth incubated for 72 hrs by Celltiter-Glo luminescent assay; format: functional, cell-based; details: BXPC-3, 72 h; outline: as §2
# [5] = Metabolic stability in monkey liver microsomes assessed as half life at 1 uM incubated up to 60 mins in presence of NADPH by LC-MS/MS analysis; format: ADME, Macaca mulatta, Microsome; details: rhesus monkey; outline: as §1
# MV4-11 = assay: Antiproliferative activity against human MV4-11 cells assessed as inhibition of cell growth incubated for 72 hrs by Celltiter-Glo luminescent assay; format: functional, cell-based; details: MV4-11, 72 h; outline: as §2
# SW-620 = assay: Antiproliferative activity against human SW-620 cells assessed as inhibition of cell growth incubated for 72 hrs by Celltiter-Glo luminescent assay; format: functional, cell-based; details: SW-620, 72 h; outline: as §2
# A-375 = assay: Antiproliferative activity against human A-375 cells assessed as inhibition of cell growth incubated for 72 hrs by Celltiter-Glo luminescent assay; format: functional, cell-based; details: A-375, 72 h; outline: as §2
# PANC-1 = assay: Antiproliferative activity against human PANC-1 cells assessed as inhibition of cell growth incubated for 72 hrs by Celltiter-Glo luminescent assay; format: functional, cell-based; details: PANC-1, 72 h; outline: as §2
# HCT-116 = assay: Antiproliferative activity against human HCT-116 cells assessed as inhibition of cell growth incubated for 72 hrs by Celltiter-Glo luminescent assay; format: functional, cell-based; details: HCT-116, 72 h; outline: as §2
# CDK2/Cyclin A2 = CDK2/Cyclin A2 (Homo sapiens, UniProt P24941); assay: Inhibition of CDK2/Cyclin A (unknown origin) preincubated for 20 mins followed by ATP addition and measured after 120 mins in presence of [33P-gamma] ATP by hotspot kinase assay; format: protein-complex assay
# Outline: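 Radiometric filter-binding assay: kinase and substrate in 20 mM Hepes pH 7.5, 10 mM MgCl2, 1 mM EGTA, 0.02% Brij35, 0.02 mg/mL BSA, 0.1 mM Na3VO4, 2 mM DTT, 1% DMSO. Compound (top 1/10/27 μM, 3-fold serial dilutions) preincubated 20 min at 25 °C. ATP plus [γ-33P]ATP added to 10 μM final, reacted 120 min at 25 °C. IC50 from curve fit, duplicate mean.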
# [6] = Metabolic stability in human liver microsomes assessed as half life at 1 uM incubated up to 60 mins in presence of NADPH by LC-MS/MS analysis; format: ADME, Microsome; outline: as §1
# A549 = assay: Antiproliferative activity against human A549 cells assessed as inhibition of cell growth incubated for 72 hrs by Celltiter-Glo luminescent assay; format: functional, cell-based; details: A549, 72 h; outline: as §2
# MDA-MB-231 = assay: Antiproliferative activity against human MDA-MB-231 cells assessed as inhibition of cell growth incubated for 72 hrs by Celltiter-Glo luminescent assay; format: functional, cell-based; details: MDA-MB-231, 72 h; outline: as §2
# MOLM-13 = assay: Antiproliferative activity against human MOLM-13 cells assessed as inhibition of cell growth incubated for 72 hrs by Celltiter-Glo luminescent assay; format: functional, cell-based; details: MOLM-13, 72 h; outline: as §2
# [7] = Metabolic stability in rat liver microsomes assessed as half life at 1 uM incubated up to 60 mins in presence of NADPH by LC-MS/MS analysis; format: ADME, Microsome; outline: as §1
# MIA PaCa-2 = assay: Antiproliferative activity against human MIA PaCa-2 cells assessed as inhibition of cell growth incubated for 72 hrs by Celltiter-Glo luminescent assay; format: functional, cell-based; details: MIA PaCa-2, 72 h; outline: as §2
# [8] = Metabolic stability in monkey liver microsomes assessed as intrinsic clearance at 1 uM incubated up to 60 mins in presence of NADPH by LC-MS/MS analysis; format: ADME, Macaca mulatta, Microsome; details: rhesus monkey, read-out: CLH; outline: as §1
structure (smiles),measurement,setting,value
COc1cc(F)ccc1-c1ccnc(Nc2ccc3c(N4CCOCC4)c(C(C)=O)c(=O)oc3c2)n1,half-life at 1 µM,[1],14.1 min
same,microsomal CLint at 1 µM,[2],144 µL/min/mg
same,microsomal CLint at 1 µM,[3],98.3 µL/min/mg
same,microsomal CLint at 1 µM,[4],41.4 µL/min/mg
same,IC50,HepG2,560 nM
same,IC50,CDK9/cyclin T1,8.8 nM
same,IC50,NCI-N87,3580 nM
same,IC50,NCI-H460,2150 nM
same,IC50,BXPC-3,910 nM
same,half-life at 1 µM,[5],22.2 min
same,IC50,MV4-11,250 nM
same,IC50,SW-620,2700 nM
same,IC50,A-375,960 nM
same,IC50,PANC-1,1880 nM
same,IC50,HCT-116,660 nM
same,IC50,CDK2/Cyclin A2,1330 nM
same,half-life at 1 µM,[6],33.5 min
same,IC50,A549,2360 nM
same,IC50,MDA-MB-231,1580 nM
same,IC50,MOLM-13,260 nM
same,half-life at 1 µM,[7],9.61 min
same,IC50,MIA PaCa-2,1600 nM
same,microsomal CLint at 1 µM,[8],62.5 µL/min/mg
